{
  "source": "ChEMBL document CHEMBL4346653",
  "about": "“A2B Adenosine Receptor Antagonists with Picomolar Potency” (J Med Chem, 2019)",
  "key": {"Mus musculus [1]": {"species": "Mus musculus", "assay": "Selectivity ratio of Ki for displacement of [3H]NECA from recombinant mouse A3 adenosine receptor expressed in CHO cell membranes to Ki for displacement of [3H]PSB-603 from recombinant mouse A2B adenosine receptor expressed in CHO cell membranes"}, "Mus musculus [2]": {"species": "Mus musculus", "assay": "Selectivity ratio of Ki for displacement of [3H]CCPA from recombinant mouse A1 adenosine receptor expressed in CHO cell membranes to Ki for displacement of [3H]PSB-603 from recombinant mouse A2B adenosine receptor expressed in CHO cell membranes"}, "[3]": {"molecular_target": "T1, Adenosine receptor A3 (Homo sapiens) (UniProt P0DMS8)", "T1 sequence (whole entry)": "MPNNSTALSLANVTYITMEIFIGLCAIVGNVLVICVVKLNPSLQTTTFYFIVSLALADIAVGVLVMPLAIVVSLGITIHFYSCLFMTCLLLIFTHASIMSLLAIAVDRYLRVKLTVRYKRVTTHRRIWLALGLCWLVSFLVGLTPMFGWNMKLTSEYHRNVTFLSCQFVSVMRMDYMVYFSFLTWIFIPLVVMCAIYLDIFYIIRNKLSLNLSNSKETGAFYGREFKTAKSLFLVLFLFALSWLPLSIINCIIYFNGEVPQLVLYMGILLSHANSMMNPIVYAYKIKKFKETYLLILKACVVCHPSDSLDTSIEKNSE", "assay": "Displacement of [3H]PSB-11 from recombinant human A3 adenosine receptor expressed in CHO cell membranes at 1 uM measured after 45 mins in presence of adenosine deaminase by liquid scintillation counting method relative to control", "procedure,_shortened": "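Single-point competition binding at human AR subtype membranes, each against its own tritiated radioligand. The test compound is given at 1 μM, and the result is reported as percent inhibition of radioligand binding. The radioligand-specific footnotes give n = 3.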"}, "[4]": {"molecular_target": "T2, Adenosine receptor A1 (Mus musculus) (UniProt Q60612)", "T2 sequence (whole entry)": "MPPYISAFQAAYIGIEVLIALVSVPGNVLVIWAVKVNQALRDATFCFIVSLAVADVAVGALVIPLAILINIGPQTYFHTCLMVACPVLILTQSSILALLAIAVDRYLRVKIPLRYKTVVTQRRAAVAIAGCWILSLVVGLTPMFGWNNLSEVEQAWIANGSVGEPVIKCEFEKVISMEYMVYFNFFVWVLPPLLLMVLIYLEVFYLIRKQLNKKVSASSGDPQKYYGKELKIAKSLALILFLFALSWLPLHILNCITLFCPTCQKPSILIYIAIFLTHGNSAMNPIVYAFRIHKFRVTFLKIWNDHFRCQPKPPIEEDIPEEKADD", "assay": "Displacement of [3H]CCPA from recombinant mouse A1 adenosine receptor expressed in CHO cell membranes at 1 uM measured after 90 mins in presence of adenosine deaminase by liquid scintillation counting method relative to control"}, "Adenosine receptor A2b": {"molecular_target": "T3, Adenosine receptor A2b (Mus musculus, UniProt Q60614)", "T3 sequence (Q60614 whole entry)": "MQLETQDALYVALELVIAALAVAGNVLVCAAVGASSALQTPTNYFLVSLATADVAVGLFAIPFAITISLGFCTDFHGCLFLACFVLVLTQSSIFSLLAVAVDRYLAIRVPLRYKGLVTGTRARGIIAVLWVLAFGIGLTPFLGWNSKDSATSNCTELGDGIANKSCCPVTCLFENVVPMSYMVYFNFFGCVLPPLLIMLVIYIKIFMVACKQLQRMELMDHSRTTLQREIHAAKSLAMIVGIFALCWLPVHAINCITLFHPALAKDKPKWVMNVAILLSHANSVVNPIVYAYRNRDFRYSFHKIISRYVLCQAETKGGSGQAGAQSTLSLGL", "assay": "Displacement of [3H]PSB-603 from recombinant mouse A2B adenosine receptor expressed in CHO cell membranes measured after 75 mins in presence of adenosine deaminase by liquid scintillation counting method"}, "Homo sapiens": {"species": "Homo sapiens", "assay": "Selectivity index, ratio of Ki for displacement of [3H]MSX-2 from recombinant human A2A adenosine receptor expressed in CHO cell membranes to Ki for displacement of [3H]PSB-603 from recombinant human A2B adenosine receptor expressed in CHO cell membranes"}, "[5]": {"assay": "Selectivity ratio of Ki for displacement of [3H]PSB-603 from recombinant mouse A2B adenosine receptor expressed in CHO cell membranes to Ki for displacement of [3H]PSB-603 from recombinant human A2B adenosine receptor expressed in CHO cell membranes"}},
  "data": [
    {"compound": "CCCn1c(=O)[nH]c2nc(-c3ccc(S(=O)(=O)N4CCN(c5ccc(Br)cc5)CC4)cc3)[nH]c2c1=O", "values": [
      {"measurement": "Ratio Ki", "setting": "Mus musculus [1]", "result": "> 7630"},
      {"measurement": "Ratio Ki", "setting": "Mus musculus [2]", "result": "> 7630"},
      {"measurement": "inhibition", "setting": "[3]", "result": 29, "unit": "%"},
      {"measurement": "inhibition", "setting": "[4]", "result": 29, "unit": "%"},
      {"measurement": "Ki", "setting": "Adenosine receptor A2b", "result": 0.131, "unit": "nM"},
      {"measurement": "Ratio Ki", "setting": "Homo sapiens", "result": "> 12000"}
    ]},
    {"compound": "CCCn1c(=O)c2[nH]c(-c3ccc(S(=O)(=O)N4CCN(c5ccc(Cl)cc5)CC4)cc3)nc2n(C)c1=O", "values": [
      {"measurement": "Ratio Ki", "setting": "Mus musculus [1]", "result": 180},
      {"measurement": "inhibition", "setting": "[3]", "result": 39, "unit": "%"},
      {"measurement": "Ratio Ki", "setting": "[5]", "result": "1.5 to 6"},
      {"measurement": "Ki", "setting": "Adenosine receptor A2b", "result": 8.34, "unit": "nM"},
      {"measurement": "Ratio Ki", "setting": "Homo sapiens", "result": "> 520"}
    ]},
    {"compound": "CCCn1c(=O)[nH]c2nc(-c3ccc(S(=O)(=O)N4CCN(c5cccc(F)c5)CC4)cc3)[nH]c2c1=O", "values": [
      {"measurement": "Ratio Ki", "setting": "Mus musculus [2]", "result": "> 320"},
      {"measurement": "inhibition", "setting": "[3]", "result": 44, "unit": "%"},
      {"measurement": "Ratio Ki", "setting": "[5]", "result": "1.5 to 6"},
      {"measurement": "inhibition", "setting": "[4]", "result": 46, "unit": "%"},
      {"measurement": "Ki", "setting": "Adenosine receptor A2b", "result": 0.926, "unit": "nM"},
      {"measurement": "Ratio Ki", "setting": "Homo sapiens", "result": "> 1580"}
    ]}
  ]
}
